From PubChem BioAssay AID1885 (Broad Institute, 2009)
Screen size: about 300,000 compounds; about 4,400 (1.5%) were called active. Shown is part of a subset that was picked to be rich in actives. Values without a mark were called inactive.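 Rule for the calls: active = mean inhibition across valid replicates above about 55% (limit read from the data); inconclusive = mean below that limit but half or more replicates reach it; inactive = mean below it, under half of replicates reach it.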

Assay: Trypanosoma cruzi replication blockers in host cells – luminescence, NIH3T3 host cells, primary screen (AID 1885);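 note: signal also drops with host cell toxicity which is not excluded here; 0% = plate median of DMSO wells and 100% = zero luminescence signal; higher percent means less beta-gal luminescence so fewer parasites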
Settings: T. cruzi beta-gal in NIH3T3, luminescence, 90 h; stronger effect = higher value; concentration not given here
Summary of the method: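 Read-out: Parasite load inhibition, % | Test system: Mouse NIH/3T3 fibroblasts infected with β-gal-expressing T. cruzi Tulahuen C4 | Amount: 5,000 cells/well | Medium: DMEM, 2% fetal bovine serum | Signal: GalScreen β-gal luminescence, detergent lysis, 60 min | Timing: 3 h attach, ≥90 h co-culture | Also added: Tulahuen C4 trypomastigotes, 5000/well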

For `COc1ccccc1CN1CCN(Cc2cc(OC)c(OC)cc2OC)CC1`, which inhibition is on record?
The inhibition was 25.3%.

Which inhibition does the source give for `COc1cc(OC)c(C(=O)OC(C)C(=O)Nc2cc(C(F)(F)F)ccc2Cl)cc1OC` (configuration not stated) here?
Its inhibition is 18.6%.

For `CC1CCCCN1S(=O)(=O)c1ccc(C(=O)Nc2nnc(-c3cccs3)o2)cc1` (configuration not stated), which inhibition is on record?
Its inhibition is 43.1%.

For `CC(C)(C)NC(=O)Cn1cnc2cc([N+](=O)[O-])ccc2c1=O`, which inhibition is on record?
The inhibition was 33.5%.

With `Fc1ccc(CNCc2ccc(Br)cc2)cc1` as the compound, how does the inhibition read?
Its inhibition is -7.54%.

With `O=C(CSc1ncnc2c1oc1ccccc12)NC1CCCC1` as the compound, how does the inhibition read?
Its inhibition is 9.78%.

Which inhibition does the source give for `CC(OC(=O)C1CC(=O)N(Cc2ccccc2)C1)C(=O)Nc1ccccc1[N+](=O)[O-]` (configuration not stated) here?
The inhibition was -2.86%.

For `COc1ccccc1N(CC(=O)N/N=C(\C)c1ccccc1O)S(=O)(=O)c1ccc(C)cc1`, which inhibition is on record?
The inhibition was 65.9% (active).

With `COc1cccc(Cn2cc(/C=N/NC(=O)c3cc(O)cc(O)c3)c3ccccc32)c1` as the compound, how does the inhibition read?
The inhibition was -8.85%.

With `CCCCCCCCCCOC(=O)Cn1c(COc2cccc(OC)c2)[n+](C)c2ccccc21` as the compound, how does the inhibition read?
The inhibition was 65.1% (active).

With `OC(COCCC12CC3CC(CC(C3)C1)C2)CN1CCCCC1` (configuration not stated) as the compound, how does the inhibition read?
The inhibition was 62% (active).

For `Cc1ccc(S(=O)(=O)c2c[nH]c3ccc(Cl)cc3c2=O)cc1`, which inhibition is on record?
The inhibition was 5.53%.

With `COc1ccc(C(CNC(=O)c2ccc(NS(=O)(=O)c3ccc(F)c(C)c3)cc2)N(C)C)cc1` (configuration not stated) as the compound, how does the inhibition read?
Its inhibition is 3.47%.

For `CC1CCN(c2ccc(-c3ccc(NC(=O)c4ccco4)cc3)nn2)CC1`, which inhibition is on record?
Its inhibition is 6.55%.

For `CN(C)CCCCCN(C)Cc1cc2ccccc2o1`, which inhibition is on record?
The inhibition was 69.5% (active).

Which inhibition does the source give for `CCOC(=O)/C(=C\c1ccc([N+](=O)[O-])cc1)C(=O)c1cc(C(C)=O)c(Nc2ccccc2)s1` here?
Its inhibition is 55.8% (active).

With `Cc1cc(C)c2[nH]c(=O)c(CN(Cc3ccccc3)C(=S)NCCCN(C)C)cc2c1` as the compound, how does the inhibition read?
The inhibition was 59.1% (active).

With `O=C(/C=C/c1ccc(OCc2c(F)cccc2Cl)cc1)N1CCOCC1` as the compound, how does the inhibition read?
Its inhibition is 16.6%.

For `Cc1cccc(C(=O)c2cccc(C)c2)c1`, which inhibition is on record?
The inhibition was -0.776%.

With `COc1ccccc1OCCNC(=O)CCNC(=O)c1ccccc1Cl` as the compound, how does the inhibition read?
Its inhibition is -10.4%.

With `COc1cccc(COC(=O)C2CCN(S(=O)(=O)c3cccs3)CC2)c1OC` as the compound, how does the inhibition read?
Its inhibition is 0.844%.

Which inhibition does the source give for `CC(Oc1ccccc1[N+](=O)[O-])C(=O)N/N=C/c1ccoc1` (configuration not stated) here?
The inhibition was -8.31%.

Which inhibition does the source give for `Cn1c(CCN2CCCC2)nc2cc(NS(=O)(=O)c3ccccc3)ccc21` here?
Its inhibition is 9.31%.

With `O=C(COC(=O)c1ccccc1Br)Nc1nnc(-c2ccccc2)o1` as the compound, how does the inhibition read?
Its inhibition is 1.76%.

Which inhibition does the source give for `Cc1sc2ncnc(N3CCC(C(=O)Nc4nc5ccc(Cl)cc5s4)CC3)c2c1C` here?
The inhibition was 27%.

With `COc1cc(CNCc2ccc3c(c2)OCO3)c([N+](=O)[O-])cc1OC` as the compound, how does the inhibition read?
Its inhibition is 9.09%.

For `COc1ccc(N2CCN(C(=O)COC(=O)c3cccc(S(=O)(=O)Nc4ccccc4OC)c3)CC2)cc1`, which inhibition is on record?
The inhibition was 8.41%.

With `CCCCOc1ccc(CSC(=N)N)cc1[N+](=O)[O-]` as the compound, how does the inhibition read?
Its inhibition is 38.2%.

With `CCOC(=O)C[C@H]1c2ccc(C(F)(F)F)cc2S(=O)(=O)N1c1ccccc1` as the compound, how does the inhibition read?
The inhibition was -7.83%.

For `O=C(NC(Cc1ccccc1)C(=O)N1CCCC(C(F)(F)F)C1)c1ccccc1` (configuration not stated), which inhibition is on record?
The inhibition was -16.5%.

With `COc1ccccc1OCCn1c(SCC(N)=O)nc2ccccc21` as the compound, how does the inhibition read?
Its inhibition is -6.95%.

With `CC(C)(C)[C@H]1C=C(C(=O)NCc2ccccc2)O[C@@H](OCc2ccc(CO)cc2)C1` as the compound, how does the inhibition read?
Its inhibition is 7.55%.

Which inhibition does the source give for `CCCN(CCC)c1nc2c(C)cccn2c(=O)c1/C=C1/SC(=S)N(Cc2ccco2)C1=O` here?
Its inhibition is 68.2% (active).

For `CN1CCN(c2ccc(S(=O)(=O)Nc3ccccc3)cc2[N+](=O)[O-])CC1`, which inhibition is on record?
Its inhibition is 18.5%.

Which inhibition does the source give for `COc1ccc(CN2CCCC(CNC(=O)c3ccc(F)cc3)C2)cc1OC` (configuration not stated) here?
The inhibition was 45.9%.

Which inhibition does the source give for `Cc1nn(C)cc1S(=O)(=O)N1CCN(c2ccc(F)cc2)CC1` here?
The inhibition was 2.42%.

With `O=C(Nc1ccc(F)c([N+](=O)[O-])c1)C1CC(=O)N(Cc2ccccc2)C1` (configuration not stated) as the compound, how does the inhibition read?
The inhibition was 11.3%.

For `CC1(c2cccc([N+](=O)[O-])c2)CC(C)(C)N(C(=O)c2ccccc2)c2ccccc21` (configuration not stated), which inhibition is on record?
Its inhibition is 37.9%.

For `Cc1occc1C(=O)NC1CCCN(Cc2ccc(CC(C)C)cc2)C1` (configuration not stated), which inhibition is on record?
The inhibition was 57.7% (active).

With `Cc1cc(OCCCCOc2ccc(C#N)cc2)ccc1[N+](=O)[O-]` as the compound, how does the inhibition read?
Its inhibition is 19.5%.

For `Cc1ccccc1NC(=O)C(C)OC(=O)CCC(=O)N(CC(C)C)c1c(N)n(CC(C)C)c(=O)[nH]c1=O` (configuration not stated), which inhibition is on record?
The inhibition was 0.843%.

Which inhibition does the source give for `O=C(COc1ccc(Br)cc1F)NC1CCN(Cc2ccccc2)CC1` here?
The inhibition was 38.4%.

With `COC(=O)c1c(C)cc(O)c(C)c1O` as the compound, how does the inhibition read?
The inhibition was -2.6%.

With `CCN1CCN(CCNC(=O)c2ccc(/C=C3/Sc4ccccc4N(Cc4cccc(C)c4)C3=O)cc2)CC1` as the compound, how does the inhibition read?
Its inhibition is 59% (active).

With `CCCS(=O)(=O)N1CCN=C1SCc1cccc(F)c1` as the compound, how does the inhibition read?
The inhibition was 6.03%.

Which inhibition does the source give for `CN1C(C(=O)NCC2CC2)CC2Cn3c(nc4ccccc43)C21` (configuration not stated) here?
The inhibition was -19%.

Which inhibition does the source give for `Cc1csc(NC(=O)c2ccc(C)s2)n1` here?
The inhibition was -14.9%.
